# M1 antagonist: antagonists of rat M1 muscarinic receptor; Muscarinic acetylcholine receptor M1 (Rattus norvegicus), P08482; 64,000 compounds, 3.4% hits; AID 628, 2007; CHO-M1 cells, Fluo-4 calcium, ACh EC80 antagonist mode; active compounds read low; B-score at 10 µM;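 active = calcium fluorescence response, raw or row-and-column corrected B-score, differing from the plate sample mean either way at a set confidence level, mostly lower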
# Target sequence (P08482 whole entry, looked up): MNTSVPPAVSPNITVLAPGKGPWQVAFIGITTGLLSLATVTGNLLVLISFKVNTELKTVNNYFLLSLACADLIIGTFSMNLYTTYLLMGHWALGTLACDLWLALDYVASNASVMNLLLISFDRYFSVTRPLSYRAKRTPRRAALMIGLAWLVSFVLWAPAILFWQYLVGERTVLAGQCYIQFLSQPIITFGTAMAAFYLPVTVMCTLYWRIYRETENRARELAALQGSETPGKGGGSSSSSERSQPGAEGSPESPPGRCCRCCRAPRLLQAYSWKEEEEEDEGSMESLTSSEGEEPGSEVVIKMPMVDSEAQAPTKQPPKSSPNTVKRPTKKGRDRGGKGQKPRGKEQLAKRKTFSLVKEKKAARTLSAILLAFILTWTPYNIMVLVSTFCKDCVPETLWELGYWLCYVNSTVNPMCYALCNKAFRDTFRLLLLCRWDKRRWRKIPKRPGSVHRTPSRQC
# D1 allo mod: D1 CRE-luciferase signal change, two-sided – cell-based, HEK293 D1, dopamine EC30, D1 allosteric modulator project, primary screen; 58,000 compounds, 5.9% hits; B-score at 10 µM; dopamine EC30 potentiation; actives deviate in either direction; D(1A) dopamine receptor (Homo sapiens), P21728; AID 641, 2007;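 active = luminescence count or its row- and column-corrected plate score outside the 99.7% band of the plate's sample wells, on either side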
# M1 agonist: M1 muscarinic receptor agonists, primary screen, CHO-M1 cells, Fluo-4 calcium, agonist mode; Fluo-4 calcium fluorescence; active compounds read high; Muscarinic acetylcholine receptor M1; 64,000 compounds, 3% hits; B-score at 10 µM;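 active = fluorescence rise, raw or as B-score row- and column-corrected plate score, outside the 99.7% band of its plate's samples, either direction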
# Htt clearance: clearance of mutant huntingtin inclusions, primary screen, imaging, HeLa Exon1htt(103Q)mCFP, confocal imaging; aggregate imaging; zero = plate's median compound well; inhibition, % at 1.5 µM; 47,000 compounds, 0.42% hits;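 active = inhibition of aggregate fluorescence above about 70%, also judged a hit by eye on the cell image, limit read from the data, passing the limit was not always enough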;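 note: cells exposed to compound for three days before fixation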
# AP complement: alternative complement pathway inhibitors, primary screen, biochemical, ELISA, human serum, orthogonally pooled compounds; inhibition, % at 5 µM; LPS-coated ELISA, C3 deposition; tested in compound mixtures; 62,000 compounds, 0.08% hits;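 active = inhibition above 30% in each of the two pooled mixtures holding the compound, so the lower value exceeds 30%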;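 note: 0% = serum in Mg-EGTA without compound and 100% = EDTA serum blank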
#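 Test system – human serum alternative complement pathway, C3 deposition on LPS-coated wells · Buffer or medium – diluted human serum in Mg2+-EGTA GVB++ · Compound dosing – 5 µM each compound, pools of ten, 50 µM per pool · Schedule – 1 h serum-compound exposure at 37 °C · Measured by – Anti-C3 ELISA, OD 450 nm · Read-out basis – percent inhibition of C3 deposition onto LPS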
# D1 PAM confirm: D1 receptor positive allosteric modulators, retest, confirmation, cell-based, HEK293 D1, CRE-luciferase, duplicate; 2,200 compounds, 88% hits; shares compounds with D1 allo mod; dopamine EC30 potentiation; active compounds read high; luminescence at 10 µM;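 active = luminescence in either of two replicates above the same-plate mean plus 3 SD of the low-dose dopamine control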
# D1 no dopamine: D1 receptor agonism without dopamine, confirmation, mechanism study for D1 allosteric modulator project, cell-based, HEK293 D1, CRE-luciferase, secondary assay 1 | shares compounds with D1 allo mod | luminescence, no dopamine; active compounds read high | luminescence at 10 µM | 1,900 compounds, 0.8% hits; in the data active = luminescence above about 3900
# Isoprot counter: alters isoproterenol CRE-luciferase response in HEK293 cells; shares compounds with D1 allo mod; HEK293 D1 CRE-luciferase, isoproterenol EC30 counter-screen; calls only at 10 µM; 2,200 compounds, 63% hits; AID 647;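 active = luminescence in either replicate above plate mean of wells with a partly effective reference agonist dose plus 3 SD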;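 note: isoproterenol raises cAMP through native beta-adrenoceptor Gs so signal bypasses D1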
# Numbers without * were called inactive; i = inactive; x = no result shown; + = active, no number. Only some compounds are listed: those with a hit (about 9% of all), similar ones and a draw of the others.
SMILES,M1 antagonist,D1 allo mod,M1 agonist,Htt clearance,AP complement,D1 PAM confirm,D1 no dopamine,Isoprot counter
COC(=O)c1c(NC(=O)c2ccco2)sc(C(=O)N2CCCC2)c1C,x,6.88*,x,2.6,-31.2,12140*,x,+
O=C1Nc2cc(Cl)c(Cl)cc2N(O)N1c1ccc(Cl)c(Cl)c1,x,x,x,-2.9,x,x,x,x
CCOc1ccc(-c2nnn(CC(=O)NCc3ccc(OC)cc3)n2)cc1OCC,1.43,5.33*,-0.792,x,-1.1,6444*,1592,i
CCOc1ccc(NC(=O)C(C)Oc2ccccc2C(=O)Nc2ccc(C)c(Cl)c2)cc1 (centres undefined),x,x,x,28.0,x,x,x,x
CCOc1ccccc1NC(=O)CSc1nnc(-c2ccccc2Cl)n1Cc1ccco1,-0.989,-0.188,-1.11,-7.3,8.7,x,x,x
COC(=O)Nc1c(-c2ccccc2)nc2ccc(C)cn12,0.148,3.05*,0.14,x,-4.9,6300,1728,i
CCOC(=O)c1sc(NC(=O)COC(=O)Cn2cnc3ccccc32)c(C(=O)OCC)c1C,-0.0985,4.97*,0.647,x,-5.4,9720*,1652,i
CCOC(=O)Cc1csc(NC(=O)CSc2nnc(-c3ccc(C)cc3)o2)n1,-0.217,0.57,-0.13,x,2.1,x,x,x
CCOc1ccc(NC(=O)CN(C)c2nnnn2-c2ccccc2)cc1OCC,1.11,x,-1.1,-35.3,11.4,x,x,x
C=CCn1c(=N)c(C#N)cc2c(=O)n3ccccc3nc21,x,x,x,5.6,x,x,x,x
O=S(=O)(Nc1nc2ccccc2nc1NCc1ccco1)c1cccs1,0.358,8.44*,0.224,x,12.9,15532*,1652,+
Cc1cc(C(=O)Nc2ccc(C(=O)O)cc2)c(-c2ccccc2)o1,0.681,2.55*,0.164,-5.2,12.3,7724*,1596,+
COc1ccc(C(c2nnnn2C2CCCC2)N2CCc3ccccc3C2)cc1OC (centres undefined),0.446,-0.00155,-0.345,x,19.3,x,x,x
COc1cc(C(=O)NCCC(=O)NC2CCCCCCC2)cc(OC)c1OC,0.126,-0.0917,0.334,x,1.5,x,x,x
CCCc1nc2sc3ccccc3c(=O)c2c(=O)n1Cc1ccco1,0.849,4.58*,-1.51,-47.6,3.3,9128*,1636,i
CCOc1ccc(S(=O)(=O)N(C)C)cc1-c1nc2c(C(C)(C)C)nn(C)c2c(=O)[nH]1,0.384,3.11,-0.00426,13.8,-1.8,x,x,x
O=C(CN1CCOCC1)Nc1ccccc1-c1ccccc1,-0.0806,0.506,-0.666,-41.6,-6.1,x,x,x
O=C(NCc1ccccc1F)C1CCCN1C(=O)NCc1ccccc1 (centres undefined),0.412,0.0528,-0.141,5.9,0.2,x,x,x
Clc1ccccc1-c1nnc2sc(-c3ccc(Br)o3)nn12,-0.168,2.3*,1.16,x,9.8,8388*,1560,i
CCOC(=O)c1c(NC(=O)Cc2cccs2)sc(C)c1C,0.108,12.8*,-0.0413,x,-5.9,15008*,1728,+
COc1ccc(Br)cc1C(=O)Nc1cccc(NC(=O)c2ccco2)c1,-0.165,-0.508,0.93,-46.9,9.5,x,x,x
COc1ccc(-c2nnc(CSc3nc4ccccc4c(=O)n3CC(C)C)o2)cc1OC,0.613,5.76*,-0.42,11.0,8.1,6848*,x,+
O=C(Nn1cnnc1)c1cc2c(s1)CCCCC2,0.26,-0.102,0.717,x,17.0,x,x,x
C#CCOc1ccc(Br)cc1/C=N/O,x,x,x,-17.5,x,x,x,x
CCOc1ccccc1NC(=O)Cn1nnc(-c2ccc(OCC)c(OCC)c2)n1,0.125,29.2*,-0.912,-76.6,-6.3,19636*,1656,+
COc1ccc2nc3oc(C(=O)N4CCN(c5cccc(Cl)c5)CC4)cc3cc2c1,-0.344,3.59*,0.888,-37.7,12.2,5456,1484,i
O=c1nc2scc(-c3ccccc3)n2c2ccccc12,-0.728,3.39*,1.03,x,17.1,17356*,1720,i

# Screens from PubChem.
